Results as given in ChEMBL document CHEMBL4002581, “Versiquinazolines A-K, Fumiquinazoline-Type Alkaloids from the Gorgonian-Derived Fungus Aspergillus versicolor LZD-14-1” (J Nat Prod, 2016).

What was measured:
A2780 = experiment: Cytotoxicity against human A2780 cells by MTT assay; format: functional, cell-based
How it was run: (§1)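 Tetrazolium-based colorimetric (MTT) read-out of tumour-cell viability, run on A549 and A2780 lines.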

A549 = experiment: Cytotoxicity against human A549 cells by MTT assay; format: functional, cell-based; how it was run: as §1
Homo sapiens = species: Homo sapiens; experiment: Inhibition of thioredoxin reductase (unknown origin) at 50 uM measured after 5 mins by DTNB reduction assay relative to control
How it was run: (§2)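 TrxR inhibition was screened at 50 μM as % inhibition, and IC50 values are reported in μM. Curcumin was run as positive control. The procedure follows a previously described method.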

[1] = Inhibition of thioredoxin reductase (unknown origin) measured after 5 mins by DTNB reduction assay; parameters: species or system Homo sapiens; how it was run: as §2

SMILES | inhibition (Homo sapiens) | IC50 [1] | IC50 (A2780) | IC50 (A549)
COC(=O)[C@@H]1C[C@]2(O)c3ccccc3N3C(=O)C4(CC4)N([C@@H](OC)c4nc5ccccc5c(=O)n41)[C@H]32 | 83% | 13 µM | > 50 µM | > 50 µM
C[C@H]1C(=O)N2c3ccccc3[C@@]34C[C@H]5C(=O)N(CN1[C@H]23)[C@@H](O4)c1nc2ccccc2c(=O)n15 | 64% | 20 µM | > 50 µM | > 50 µM
O=C1N[C@H]2O[C@@]3(C[C@@H]1n1c2nc2ccccc2c1=O)c1ccccc1N1C(=O)C2(CC2)N[C@H]13 | 47% |  | > 50 µM | > 50 µM
C[C@H]1C(=O)N2c3ccccc3[C@@]3(O)C[C@H]4C(=O)N[C@H](c5nc6ccccc6c(=O)n54)N1[C@H]23 | 38% |  | > 50 µM | > 50 µM
C=CC(C)(C)[C@@]12C=C(OC)C(=O)N3[C@@H](C)C(=O)N[C@]31N(OC)c1ccccc12 | 13% |  | > 50 µM | > 50 µM
O=C1[C@@H]2C[C@@]34O[C@@H](c5nc6ccccc6c(=O)n52)N1CN1[C@@H]3N(C(=O)C12CC2)c1ccccc14 | 83% | 12 µM | > 50 µM | > 50 µM
O=C1NCc2nc3ccccc3c(=O)n2[C@H]1C[C@@]12OCN3[C@@H]1N(C(=O)C31CC1)c1ccccc12 | 51% |  | > 50 µM | > 50 µM
O=C1NCc2nc3ccccc3c(=O)n2[C@H]1C[C@]1(O)c2ccccc2N2C(=O)C3(CC3)N[C@H]21 | 28% |  | > 50 µM | > 50 µM
C[C@@H]1N[C@@H]2N(C1=O)c1ccccc1[C@@]2(O)C[C@H]1C(=O)NCc2nc3ccccc3c(=O)n21 | 27% |  | > 50 µM | > 50 µM
COc1cc(/C=C/C(=O)CC(=O)/C=C/c2ccc(O)c(OC)c2)ccc1O | 25% |  |  | 

Further lines, with some results ahead:

inhibition (Homo sapiens) | IC50 [1] | SMILES | IC50 (A2780) | IC50 (A549)
55% |  | O=C1NCc2nc3c(O)cccc3c(=O)n2[C@H]1Cc1c[nH]c2ccccc12 | > 50 µM | > 50 µM
62% |  | CC[C@H](C)[C@@H]1C(=O)N2c3ccccc3[C@@]3(O)C[C@H](n4cnc5ccccc5c4=O)C(=O)N1[C@@H]23 | > 50 µM | > 50 µM
43% |  | CC[C@H](C)[C@H]1C(=O)N2c3ccccc3[C@@]3(O)C[C@H]4C(=O)N[C@H](c5nc6ccccc6c(=O)n54)N1[C@H]23 | > 50 µM | > 50 µM
76% | 13 µM | C=CC(C)(C)[C@@]12C=C(OC)C(=O)N3[C@@H](C)C(=O)N[C@]31N(O)c1ccccc12 | > 50 µM | > 50 µM
17% |  | O=C1N[C@@H]2c3nc4ccccc4c(=O)n3[C@H]1C[C@]1(O)c3ccccc3N3C(=O)C4(CC4)N2[C@H]31 | > 50 µM | > 50 µM
